Assay results from PubChem BioAssay AID493234 (Broad Institute, 2011).
Several values for one entry are separate records, joined by “and”; a condition that tells them apart may be missing. Equal entries are not always repeated. Activity calls are given as the source filed them.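 The calls were made as follows: active = fitted curve rises to an activation of 500 at or below the top valid dose; inactive = the rest, including activity in the falling direction.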

System: not listed separately
Assay: HRE reporter activators under added zinc – cell-based, U2OS, luminescence, dry powder, set 2, mechanism study for HIF pathway activator project, dose response (AID 493234)
Conditions: U2OS HRE-luciferase, zinc medium, luminescence; at 38 µM (top of the series)
How it was run: (§1)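 schedule = 24 h cell growth at 37 °C, then 24 h compound exposure | system = U2OS cells with stable HRE-luciferase reporter | detection = Steady-Glo luminescence | compound dosing = 8 concentrations, 3-fold dilution steps | probe or stimulus = zinc sulfate, 50 µM final, added before compound addition | buffer or medium = phenol red-free DMEM with 10% FBS, without hygromycin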

Structure (SMILES) | activation
O=C(NCC1CCCCC1)c1cc(-c2ccccc2)on1 | 52.6% (inactive)
c1ccc(-c2nnc(-c3ccccn3)nc2Nc2nc3ccccc3s2)cc1 | -16.5% (inactive)
Oc1ccc(CN2CCC(Cc3ccccc3)CC2)c2cccnc12 | -5.34% (inactive)
Oc1ccc(CN2CCc3ccccc3C2)c2cccnc12 | -19.3% (inactive) and -19.9% (inactive)
O=C(NCCN1CCCCC1)c1cc(-c2ccccc2)on1 | 32.2% (inactive)
O=C(Nc1ncc2ccccc2n1)c1cc(-c2ccccc2)on1 | 34.5% (inactive)
CC(C)(C)CCNC(=O)c1cc(-c2ccccc2)on1 | 247% (inactive)
c1ccc(-c2csc(Nc3nc(-c4ccccn4)nnc3-c3ccccc3)n2)cc1 | 86.1% (inactive)
c1ccc(-c2nnc(Nc3nc(-c4ccccn4)nnc3-c3ccccc3)s2)cc1 | 141% (inactive)
O=C(c1cc(-c2ccccc2)on1)N1CCC(N2CCCC2)CC1 | 4.99% (inactive)
N#CC1(c2ccccc2)CCN(Cc2ccc(O)c3ncccc23)CC1 | 27.6% (inactive)
c1ccc(-c2cnc(Nc3nc(-c4ccccn4)nnc3-c3ccccc3)s2)cc1 | 19.5% (inactive)
O=C(Nc1cn2ccccc2n1)c1cc(-c2ccccc2)on1 | 7.47% (inactive)
O=C(Nc1nc2ccccc2s1)c1cc(-c2ccccc2)on1 | 14.8% (inactive)
O=C(c1cc(-c2ccccc2)on1)N1CCC(CO)CC1 | -4.31% (inactive)
O=C(NC1Cc2ccccc2C1)c1cc(-c2ccccc2)on1 | 56% (inactive)
O=C(Nc1ccc2ccccc2n1)c1cc(-c2ccccc2)on1 | -7.7% (inactive)
CC(C)(C)OC(=O)N1CCN(Cc2ccc(O)c3ncccc23)CC1 | 4.29% (inactive)
O=C(c1cc(-c2ccccc2)on1)N1CCC(N2CCOCC2)CC1 | 1.96% (inactive)
Cc1cccc(CNC(=O)c2cc(-c3ccccc3)on2)c1 | -0.529% (inactive)
Cn1c(-c2ccccc2)cnc1NC(=O)c1cc(-c2ccccc2)on1 | 9.13% (inactive)
O=C(NC1CCc2ccccc2C1)c1cc(-c2ccccc2)on1 (configuration not stated) | -5.89% (inactive)
CN(C)CCNC(=O)c1cc(-c2ccccc2)on1 | 9.51% (inactive)
Cc1ccc(NC(=O)c2cc(-c3ccccc3)on2)cn1 | 20.6% (inactive)

Structure (SMILES) | activation
c1ccc(-c2nnc(-c3ccccn3)nc2Nc2cnc3ccccc3n2)cc1 | -25.9% (inactive)
Cn1c(NC(=O)c2cc(-c3ccccc3)on2)nc2ccccc21 | -0.203% (inactive)
O=C(c1cc(-c2ccccc2)on1)N1CCN(c2ccncc2)CC1 | -5.2% (inactive)
Cc1ccccc1CNC(=O)c1cc(-c2ccccc2)on1 | 15.2% (inactive)
CN1CCN(C(=O)c2cc(-c3ccccc3)on2)CC1 | -12.5% (inactive)
O=C(Nc1ncc(-c2ccccc2)o1)c1cc(-c2ccccc2)on1 | -4.08% (inactive)
O=C(Nc1nnc(-c2ccccc2)s1)c1cc(-c2ccccc2)on1 | 4.85% (inactive)
Oc1ccc(CN2CCC3CCCCC3C2)c2cccnc12 (configuration not stated) | 275% (inactive)
O=C(Nc1cnc2ccccc2c1)c1cc(-c2ccccc2)on1 | 10.1% (inactive)
Oc1ccc(CNC2CCc3ccccc32)c2cccnc12 (configuration not stated) | -23.4% (inactive)
O=C(NCC1CC1)c1cc(-c2ccccc2)on1 | 386% (inactive)
Cc1cccc(NC(=O)c2cc(-c3ccccc3)on2)n1 | 24.2% (inactive)
Cn1c(-c2ccccc2)cnc1Nc1nc(-c2ccccn2)nnc1-c1ccccc1 | 109% (inactive)
OCC1CCN(Cc2ccc(O)c3ncccc23)CC1 | 12.5% (inactive)
Oc1ccc(CNC2Cc3ccccc3C2)c2cccnc12 | 217% (inactive)
O=C(NCCCN1CCOCC1)c1cc(-c2ccccc2)on1 | 449% (inactive)
O=C(NCCN1CCOCC1)c1cc(-c2ccccc2)on1 | 430% (inactive)
Cc1ccc(CNC(=O)c2cc(-c3ccccc3)on2)cc1 | -6.78% (inactive)
O=C(Nc1nc(-c2ccccc2)cs1)c1cc(-c2ccccc2)on1 | -1.71% (inactive)
O=C(NCc1ccccc1)c1cc(-c2ccccc2)on1 | 32.9% (inactive)
O=C(c1cc(-c2ccccc2)on1)N1CCc2cccnc21 | 3.59% (inactive)
CC1CN(Cc2ccc(O)c3ncccc23)CC(C)O1 (configuration not stated) | -5.99% (inactive)
O=C(NCCCO)c1cc(-c2ccccc2)on1 | 325% (inactive)
COc1ccccc1N1CCN(Cc2ccc(O)c3ncccc23)CC1 | -1.45% (inactive)

System: U2OS HRE-luciferase, zinc medium, luminescence
Assay: as above
Conditions: not given
How it was run: as §1

Structure (SMILES) | AC500
c1ccc(CNc2nc(-c3ccccn3)nnc2-c2ccccc2)cc1 | 6.89 µM
c1ccc(CCNc2nc(-c3ccccn3)nnc2-c2ccccc2)cc1 | 7.94 µM
C[C@@H](Nc1nc(-c2ccccn2)nnc1-c1ccccc1)c1ccccc1 | 6.17 µM
c1ccc(-c2nnc(-c3ccccn3)nc2NCCc2ccccn2)cc1 | 18 µM
c1ccc(-c2nnc(-c3ccccn3)nc2N2CCN(c3ccncc3)CC2)cc1 | 15.3 µM
C=CCNc1nc(-c2ccccn2)nnc1-c1ccccc1 | 15 µM
Cc1ccccc1CNc1nc(-c2ccccn2)nnc1-c1ccccc1 | 7.16 µM
CC(C)(C)c1ccc(CNc2nc(-c3ccccn3)nnc2-c2ccccc2)cc1 | 2.89 µM
Cc1cccc(Nc2nc(-c3ccccn3)nnc2-c2ccccc2)n1 | 13.2 µM
c1ccc(-c2nnc(-c3ccccn3)nc2N2CCC(N3CCOCC3)CC2)cc1 | 16.2 µM
c1ccc(-c2ccc(CNc3nc(-c4ccccn4)nnc3-c3ccccc3)cc2)cc1 | 3.41 µM
COc1cccc(CNc2nc(-c3ccccn3)nnc2-c2ccccc2)c1 | 3.92 µM
c1ccc(-c2nnc(-c3ccccn3)nc2N2CCC(C3CCCCC3)C2)cc1 (configuration not stated) | 6.32 µM
OCCCNc1nc(-c2ccccn2)nnc1-c1ccccc1 | 22.9 µM
c1ccc(-c2nnc(-c3ccccn3)nc2NCCN2CCOCC2)cc1 | 15.7 µM
Cc1ccc(Nc2nc(-c3ccccn3)nnc2-c2ccccc2)cn1 | 17.8 µM
OCC1CCN(c2nc(-c3ccccn3)nnc2-c2ccccc2)CC1 | 21.1 µM
Cc1cccc(CNc2nc(-c3ccccn3)nnc2-c2ccccc2)c1 | 6.47 µM
C[C@@H](Nc1nc(-c2ccccn2)nnc1-c1ccccc1)C1CCCCC1 | 6.94 µM
C[C@H](Nc1nc(-c2ccccn2)nnc1-c1ccccc1)C1CCCCC1 | 5.01 µM

Structure (SMILES) | AC500
c1ccc(-c2nnc(-c3ccccn3)nc2NCC2CCCCC2)cc1 | 5.43 µM
CC(C)(C)CCNc1nc(-c2ccccn2)nnc1-c1ccccc1 | 4.65 µM and 2.47 µM
O=C(NCCCCO)c1cc(-c2ccccc2)on1 | 12.1 µM
COc1ccc(CNc2nc(-c3ccccn3)nnc2-c2ccccc2)cc1 | 5.26 µM
CC(Nc1nc(-c2ccccn2)nnc1-c1ccccc1)c1ccccc1 (configuration not stated) | 9.22 µM
c1ccc(-c2nnc(-c3ccccn3)nc2N2CCC(c3ccccc3)C2)cc1 (configuration not stated) | 3.01 µM
O=C(NCCCn1ccnc1)c1cc(-c2ccccc2)on1 | 16.4 µM
Cc1ccc(CNc2nc(-c3ccccn3)nnc2-c2ccccc2)cc1C | 2.19 µM
c1ccc(-c2nnc(-c3ccccn3)nc2NCC2CC2)cc1 | 16.1 µM
c1ccc(-c2nnc(-c3ccccn3)nc2NCCCN2CCOCC2)cc1 | 16 µM
Cc1ccc(CNc2nc(-c3ccccn3)nnc2-c2ccccc2)cc1 | 7.26 µM
CN1CCN(c2nc(-c3ccccn3)nnc2-c2ccccc2)CC1 | 15.8 µM
CN(C)c1nc(-c2ccccn2)nnc1-c1ccccc1 | 20.2 µM
c1ccc(-c2nnc(-c3ccccn3)nc2NCc2ccccn2)cc1 | 20.8 µM
c1ccc(-c2nnc(-c3ccccn3)nc2NCc2cccnc2)cc1 | 19 µM
Clc1cccc(CNc2nc(-c3ccccn3)nnc2-c2ccccc2)c1 | 2 µM
CCCCNC(=O)c1cc(-c2ccccc2)on1 | 32.2 µM
c1ccc(-c2cccc(CNc3nc(-c4ccccn4)nnc3-c3ccccc3)c2)cc1 | 3.69 µM
c1ccc(-c2nnc(-c3ccccn3)nc2NCC2CCOCC2)cc1 | 18.8 µM
